The source of these data is ChEMBL document CHEMBL2062438, “Probing the structural requirements for vitamin D3 inhibition of the hedgehog signaling pathway” (Bioorg Med Chem Lett, 2012).

Molecules are shown by their SMILES. Bounds are passed on as bounds.

Data set [1] is described as follows: Down-regulation of Gli1 mRNA expression in human U87MG cells at 10 uM after 24 hrs by RT-PCR analysis relative to DMSO-treated control. The data set is classed as functional, cell-based. The conditions noted are these: U-87MG ATCC.
In data set [2] the target is T1, Vitamin D3 receptor (Homo sapiens, UniProt P11473).
T1 sequence (P11473 whole entry): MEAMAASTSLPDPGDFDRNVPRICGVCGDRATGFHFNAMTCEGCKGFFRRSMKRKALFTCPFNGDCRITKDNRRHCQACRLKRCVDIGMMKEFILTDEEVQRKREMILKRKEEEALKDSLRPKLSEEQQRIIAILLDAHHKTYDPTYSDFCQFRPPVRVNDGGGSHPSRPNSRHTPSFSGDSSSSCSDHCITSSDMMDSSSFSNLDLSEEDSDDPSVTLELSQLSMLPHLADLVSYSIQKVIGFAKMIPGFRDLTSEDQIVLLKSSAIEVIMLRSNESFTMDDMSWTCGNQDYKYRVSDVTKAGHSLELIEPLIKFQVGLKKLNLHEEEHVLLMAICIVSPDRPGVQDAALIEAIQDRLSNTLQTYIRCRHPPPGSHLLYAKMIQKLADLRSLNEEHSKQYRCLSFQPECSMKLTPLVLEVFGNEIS
The experiment in a line: Binding affinity to full length human VDR by fluorescence polarization-based competitive assay. The data set is classed as ADME. Put shortly: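 Competitive fluorescence polarization binding using full-length human VDR and a tight-binding fluorescent VDR ligand; analogues tested at 50 and 100 µM.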
(In fluorescence polarisation assays a small probe gives low polarisation when free and higher when bound to something large.)

Data set [3] has as its system HT-29. Kind of data set: Upregulation of CYP24A1 mRNA expression in human HT-29 cells at 10 uM after 24 hrs by RT-PCR analysis relative to DMSO-treated control. The data set is classed as functional.
Data set [4] deals with T1, Vitamin D3 receptor. Kind of data set: Binding affinity to full length human VDR expressed in mouse C3H10T1/2 cells assessed as upregulation of CYP24A1 mRNA expression at 5 uM after 24 hrs by RT-PCR analysis relative to control. The data set is classed as ADME, cell-based. The conditions noted are these: c3h 10t1/2, 24 h. In short, it runs like this: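 Mouse C3H10T1/2 cells treated with analogue at 5 µM for 24 h. Cyp24A1 mRNA was measured and expressed relative to DMSO control, which was set to 1.0.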

Data set [5] is described as follows: Growth inhibition of human U87MG cells after 72 hrs by MTS assay. The data set is classed as functional, U-87MG ATCC. To be noted: U-87 MG. In short, it runs like this: (§1)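 Cells seeded at 3000/well, incubated overnight at 37 °C in 5% CO2, then treated in triplicate at varying concentrations in 1% DMSO final for 72 h. Viable cells read by MTS. GI50 given as mean ± SEM of at least two separate experiments.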
(Tetrazolium assays rely on reduction of a dye to a coloured formazan, in cell work by metabolically active cells.)

The nature of data set [6]: Upregulation of CYP24A1 mRNA expression in human U87MG cells at 10 uM after 24 hrs by RT-PCR analysis relative to DMSO-treated control. The data set is classed as functional, cell-based. The conditions noted are these: U-87MG ATCC.
Data set [7] has as its system HT-29. Kind of data set: Growth inhibition of human HT-29 cells overexpressing VDR gene after 72 hrs by MTS assay. The data set is classed as functional. To be noted: HT-29, 72 h. In short, it runs like this: as §1
Data set [8] relates to HT-29. The experiment in a line: Down-regulation of Gli1 mRNA expression in human HT-29 cells at 10 uM after 24 hrs by RT-PCR analysis relative to DMSO-treated control. The data set is classed as functional.
The target in data set [9] is Protein smoothened (Homo sapiens) (UniProt Q99835). The experiment in a line: Inhibition of SMO expressed in mouse C3H10T1/2 cells assessed as down-regulation of Gli1 mRNA expression at 5 uM after 24 hrs by RT-PCR analysis relative to oxysterol. The data set is classed as cell-based. To be noted: C3H 10T1/2. Also on record: scale not given: the % may be the effect or the level left. Put shortly:
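Hh-dependent C3H10T1/2 cells, with the pathway activated by oxysterol, co-treated with analogue at 5 µM for 24 h. Endogenous Gli1 mRNA is reported as % of the oxysterol control, set at 100%.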

In data set [10] the test system is U-87 MG. Kind of data set: Ratio of CYP24A1 mRNA upregulation in human […] cells to upregulation of CYP24A1 mRNA in human U87MG cells. The data set is classed as functional, U-87MG ATCC.

Sequence of Protein smoothened (Homo sapiens) (Q99835 whole entry): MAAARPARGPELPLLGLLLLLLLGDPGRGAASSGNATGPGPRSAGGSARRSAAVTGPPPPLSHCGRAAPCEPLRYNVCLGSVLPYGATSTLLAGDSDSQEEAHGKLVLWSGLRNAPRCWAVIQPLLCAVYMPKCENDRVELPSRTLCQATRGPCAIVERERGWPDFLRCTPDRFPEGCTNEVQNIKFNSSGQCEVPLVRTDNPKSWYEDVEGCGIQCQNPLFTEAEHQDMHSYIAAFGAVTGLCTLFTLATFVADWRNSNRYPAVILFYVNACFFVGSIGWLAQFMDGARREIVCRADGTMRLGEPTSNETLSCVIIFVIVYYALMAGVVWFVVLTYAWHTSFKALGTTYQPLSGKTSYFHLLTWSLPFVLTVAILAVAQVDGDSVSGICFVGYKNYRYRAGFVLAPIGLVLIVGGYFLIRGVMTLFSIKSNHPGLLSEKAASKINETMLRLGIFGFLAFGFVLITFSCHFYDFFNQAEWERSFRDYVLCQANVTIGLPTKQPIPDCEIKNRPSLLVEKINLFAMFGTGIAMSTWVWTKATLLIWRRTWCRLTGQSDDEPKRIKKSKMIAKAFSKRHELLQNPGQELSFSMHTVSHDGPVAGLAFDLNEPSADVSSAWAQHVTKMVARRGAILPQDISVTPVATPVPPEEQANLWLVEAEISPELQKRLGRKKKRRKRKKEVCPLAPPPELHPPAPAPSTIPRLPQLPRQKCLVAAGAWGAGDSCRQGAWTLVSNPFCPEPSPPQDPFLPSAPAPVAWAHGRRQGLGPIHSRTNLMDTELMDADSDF

As to `C=C1CC[C@H](O)C/C1=C/C=C1\CCC[C@]2(C)[C@@H]([C@H](C)CO)CC[C@@H]12`, the fold change (FC) in [1] came to 1; in data set [3], 69.1; in [6], 4.8; in [8], 2.7. The Activity in data set [2] was over 100 µM; in data set [4] it was 1350; in data set [9], 80%. Also, the GI50 in [5] and in data set [7] was over 100 µM each time.
In the case of `C=C1CC[C@H](O)C/C1=C/CO`, the fold change (FC) in data set [1] worked out at 0.9; in data set [3], 0.7; in data set [6] it was 0.6; in data set [8], 0.9. Moreover, the Activity in [2] was over 100 µM; in data set [4], 2; in data set [9], 80.9%. Also, the GI50 in data set [5] and in data set [7] was over 100 µM throughout.
On to `CC(C)CCC[C@@H](C)[C@H]1CCC2=CCCC[C@@]21C`, for which the fold change (FC) was found to be 1 in data set [1], 1.1 in data set [3], 0.5 in data set [6] and 1.1 in [8]. Also, the Activity in [2] is over 100 µM; in data set [4], 2.3; in data set [9], 111%. For the same compound, the concentration for 50% growth inhibition (GI50) in data set [5] and in data set [7] was over 100 µM in each case.
For the compound `CC(C)CCC[C@@H](C)[C@H]1CC[C@H]2C(CCC3C[C@@H](O)CCC3C)CCC[C@]12C` (some centres not stated), the fold change (FC) in [1] came to 0.8; in [3], 1.4; in data set [6] it was 0.8; in data set [8] it was 1.4. Further, the Activity in [2] was over 100 µM; in data set [4], 1.5; in data set [9], 82.1%. Moreover, the GI50 in data set [5] and in data set [7] was over 100 µM each time.
As for `CC(C)[C@@H](C)/C=C/[C@@H](C)[C@H]1CC[C@H]2[C@@H](O)CCC[C@]12C`, the fold change (FC) in data set [1] stood at 0.8; in data set [3], 0.7; in [6], 0.3; in [8], 0.9. Further, the Activity in [2] is over 100 µM; in data set [4] it was 2.3; in [9] it was 32.1%. Also, the GI50 in data set [5] was 19 µM; in data set [7] it was 49.7 µM.
In the case of `C=C1CCC=C/C1=C/C=C1\CCC[C@]2(C)[C@@H]([C@H](C)CCCC(C)C)CC[C@@H]12`, the fold change (FC) stood at 1 in data set [1], 1.9 in data set [3], 0.9 in data set [6] and 1.8 in data set [8]. Also, the Activity in data set [2] is over 100 µM; in data set [4], 3; in data set [9] it was 79.4%. Also, the GI50 was 48.5 µM in [5] and over 100 µM in [7].
Take `C=C1CC[C@H](O)C/C1=C/C(O)C1(O)CCC[C@]2(C)[C@@H]([C@H](C)CCCC(C)C)CC[C@@H]12` (some centres not stated): the fold change (FC) was determined as 1.1 in data set [1], 1.2 in [3], 0.5 in data set [6] and 0.9 in [8]. The figures for the Activity in data set [2], in [4] and in data set [9] were over 100 µM, 6.7 and 144%, respectively. Moreover, the GI50 in data set [5] was 25.9 µM; in [7], over 100 µM.
For `C=C1CC[C@H](O)C/C1=C\C=C1/CCC[C@]2(C)[C@@H]([C@H](C)CO)CC[C@@H]12`, the fold change (FC) was found to be 0.8 in data set [1], 3.3 in data set [3], 0.8 in [6] and 1.3 in data set [8]. Further, the Activity in data set [2] is over 100 µM; in data set [4], 12.5; in [9], 66.7%. The GI50 in [5] was 88.8 µM; in data set [7] it was over 100 µM.
With `C=C1CC[C@H](O)C/C1=C\C=C1/CCC[C@]2(C)[C@@H]([C@H](C)CCCC(C)C)CC[C@@H]12`, the fold change (FC) in [1] came to 1.1; in data set [3], 27.5; in data set [6] it was 33.8; in data set [8], 1.2. Further, the Activity in data set [2] was over 100 µM; in [4] it was 43.5; in data set [9], 69.7%. The GI50 in data set [5] was 46 µM; in [7], over 100 µM.
Consider `CC(C)CCC[C@@H](C)[C@H]1CC[C@H]2[C@@H](O)CCC[C@]12C`, for which the fold change (FC) in [1] was found to be 0.7; in data set [3] it was 1.1; in data set [6] it was 0.4; in data set [8], 1.1. Besides, the Activity is over 100 µM in data set [2], 3.6 in data set [4] and 46.4% in [9]. The GI50 turned out to be 5.7 µM in data set [5] and 66.5 µM in data set [7].
`C=C1CC[C@H](O)C/C1=C/C=C1\CCC[C@]2(C)[C@@H]([C@H](C)CCCC(C)C)CC[C@@H]12` [CHOLECALCIFEROL]: the fold change (FC) in [1] came to 0.7; in data set [3], 14697; in data set [6] it was 12.2; in data set [8] it was 1.3. In addition, the Activity in [2] is over 100 µM; in [4], 8340. Also, the Ratio in data set [10] is 10000. Besides, the GI50 in [5] is 23.2 µM; in data set [7], 68.5 µM.
Turning to `C[C@H](CO)[C@H]1CC[C@H]2[C@@H](O)CCC[C@]12C`, the fold change (FC) in [1] worked out at 1; in [3], 1; in data set [6], 0.7; in [8], 1.2. Further, the Activity in data set [2] is over 100 µM; in data set [4], 4.1; in [9], 87.6%. For the same compound, the GI50 in [5] and in data set [7] was over 100 µM throughout.
As to `C=C1CC[C@H](O)C/C1=C/C=C1\CCC[C@]2(C)[C@@H]([C@H](C)/C=C/[C@H](C)C(C)C)CC[C@@H]12` [ERGOCALCIFEROL], the fold change (FC) turned out to be 0.9 in data set [1], 10902 in [3], 49.6 in data set [6] and 1.1 in data set [8]. For the same compound, the Activity in data set [2] was over 100 µM; in data set [4], 2410; in data set [9], 28.1%. The Ratio in data set [10] came to 25. Also, the figures for the GI50 in data set [5] and in data set [7] were 33.7 µM and over 100 µM, respectively.
Regarding `CC(C)CCC[C@@H](C)[C@H]1CC[C@H]2C(=O)CCC[C@]12C`, the fold change (FC) is 0.9 in [1], 1 in data set [3], 0.5 in [6] and 1.1 in data set [8]. Besides, the Activity is over 100 µM in data set [2], 3 in [4] and 66.1% in data set [9]. The figures for the GI50 in data set [5] and in [7] were 12.1 µM and over 100 µM, respectively.

The GI50 is the concentration giving 50% growth inhibition.
